Experimental data from ChEMBL document CHEMBL1137629, “Antiproliferative effect of dihydroxyacetone on Trypanosoma brucei bloodstream forms: cell cycle progression, subcellular alterations, and cell death” (Antimicrob Agents Chemother, 2007).
Active and inactive are the calls of the source. No cut-off for these calls is given here.

Key:
[1] = system: Trypanosoma brucei; test: Induction of apoptosis-like programmed cell death in Trypanosoma brucei bloodstream form assessed as loss of mitochondrial-membrane potential at 100 nM after 24 hrs by TMRE staining; type: functional
Method in brief: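 T. brucei MITat 1.2 (EATRO 427) bloodstream forms were grown axenically at 37°C, 5% CO₂ and exposed to DHA for 24 h. Cells at 10⁶/ml were stained with 25 nM TMRE in culture medium for 30 min at 37°C and read at once by flow cytometry. Depolarization control: valinomycin 100 nM. Lower fluorescence signifies lost membrane potential.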

[2] = system: Trypanosoma brucei; test: Trypanocidal activity against Trypanosoma brucei bloodstream form assessed as induction of autophagy at 5 uM after 24 hrs by transmission electron microscopy; type: functional, organism-based
Method in brief: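 Autophagy positive control. Bloodstream forms treated with 5 μM rapamycin (from a 50 mM ethanol stock), processed by glutaraldehyde/osmium fixation, uranyl acetate staining, resin embedding and sectioning for transmission electron microscopy.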

SMILES | Activity [1] [%] | Activity [2]
CC(C)[C@@H]1NC(=O)[C@H](C)OC(=O)[C@@H](C(C)C)NC(=O)[C@@H](C(C)C)OC(=O)[C@H](C(C)C)NC(=O)[C@H](C)OC(=O)[C@@H](C(C)C)NC(=O)[C@@H](C(C)C)OC(=O)[C@H](C(C)C)NC(=O)[C@H](C)OC(=O)[C@@H](C(C)C)NC(=O)[C@@H](C(C)C)OC1=O [VALINOMYCIN] | 97.3 | 
CO[C@H]1C[C@@H]2CC[C@@H](C)[C@@](O)(O2)C(=O)C(=O)N2CCCC[C@H]2C(=O)O[C@H]([C@H](C)C[C@@H]2CC[C@@H](O)[C@H](OC)C2)CC(=O)[C@H](C)/C=C(\C)[C@@H](O)[C@@H](OC)C(=O)[C@H](C)C[C@H](C)/C=C/C=C/C=C/1C |  | Active
